Assay outcomes (PubChem)
CRFBP-R2 agonist: agonists of CRF-BP/CRF-R2 complex, primary screen, cell-based, HEK293, calcium dye fluorescence, uHTS | calcium dye fluorescence (FLIPR); percent of saturating CRF peptide response | activation, % at 13.2 µM | hit rate 0.46% among 350,000 | AID 588473, 2011;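 active = activation of at least 50%, plus an integration ratio under a set limit after plate pattern correction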;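 note: plate controls were neutral control wells without compound for no effect and CRF at EC100 for full effect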
OXTR agonist: human OXTR agonists, primary screen, fluorescence, CHO-OTR cells, Fluo-8 calcium; Oxytocin receptor (Homo sapiens), P30559; Fluo-8 calcium fluorescence; normalized: DMSO 0%, oxytocin 100%; activation, % at 3 µM; hit rate 0.32% among 320,000; AID 2435, 2010;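 active = activation above the mean of all tested compounds plus 3 SD, cutoff set per screening run, cut at about 20% in these data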;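 note: peak over basal fluorescence ratio from a 100 s FLIPR kinetic read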
TRPML3 agonist: human TRPML3 channel agonists, primary screen, cell-based, HEK293 TRPML3-YFP, Fluo-8 calcium fluorescence, 3 µM; Mucolipin-3 (Homo sapiens), Q8TDD5; 100% = the carbachol control signal; activation, % at 3 µM; hit rate 0.29% among 220,000; AID 1448, 2008;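 active = activation above its plate's cutoff, the mean activation of the plate's test wells plus 3 SD, cut at about 12% in these data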;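 note: 0% = DMSO only wells and 100% = carbachol wells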
Target sequence (Q8TDD5 whole entry, looked up): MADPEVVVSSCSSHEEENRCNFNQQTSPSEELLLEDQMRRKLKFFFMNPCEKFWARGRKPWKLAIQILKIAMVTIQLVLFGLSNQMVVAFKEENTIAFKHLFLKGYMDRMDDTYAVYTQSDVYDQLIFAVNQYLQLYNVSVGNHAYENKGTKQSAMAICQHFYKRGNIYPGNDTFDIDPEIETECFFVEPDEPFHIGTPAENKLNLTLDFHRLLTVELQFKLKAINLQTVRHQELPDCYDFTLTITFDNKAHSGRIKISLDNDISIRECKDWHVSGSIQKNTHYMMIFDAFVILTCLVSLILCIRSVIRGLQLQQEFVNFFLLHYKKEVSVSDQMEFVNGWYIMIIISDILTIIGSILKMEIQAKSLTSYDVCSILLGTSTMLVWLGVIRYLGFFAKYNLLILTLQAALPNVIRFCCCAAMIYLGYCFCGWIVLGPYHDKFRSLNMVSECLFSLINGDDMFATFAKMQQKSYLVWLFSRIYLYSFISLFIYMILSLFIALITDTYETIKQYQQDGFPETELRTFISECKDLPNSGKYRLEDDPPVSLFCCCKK
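Material: HEK293 cells stably carrying human TRPML3-YFP; compound dosing: single dose, 3 µM final nominal compound, 0.3% DMSO final; incubation: 1-h 37 °C dye load, 5-s basal, 120-s post-compound reads; technique: Fluo-8 intracellular calcium fluorescence, excitation 470-495 nm, emission 515-575 nm; read-out basis: percent activation from peak-to-basal fluorescence ratio, scaled between DMSO and carbachol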
OXTR potentiate: human OXTR potentiators, primary screen, fluorescence, CHO-OTR cells, Fluo-8 calcium. Fluo-8 calcium fluorescence, potentiator mode; 0% = oxytocin EC15, 100% = EC100. activation, % at 3 µM. hit rate 0.061% among 320,000;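 active = activation above that plate's cutoff, the mean activation of tested compounds plus 3 SD, cut at about 6.6% in these data, passing the limit was not always enough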;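 note: 100% uses oxytocin at 75 nM as the full agonist control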
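Measured by – Fluo-8 calcium dye fluorescence · Test system – human OTR in CHO cells · Dosing – one concentration, 3.0 µM compound · Controls – EC15 oxytocin alone as 0%, 75 nM oxytocin as 100% · Evaluation – normalized max/min fluorescence ratio, % activation · Timing – 6 min pre-incubation, 100 s read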
zfTRPN1 agonist: zebrafish TRPN1 channel agonists, primary screen, cell-based, HEK293, calcium fluorescence; transient receptor potential cation channel N1 (TRPN1/NompC), Danio rerio; HEK293 zebrafish TRPN1-YFP, Fluo-8 calcium fluorescence; 100% = response to 87 µM carbachol; activation, % at 3 µM; hit rate 0.18% among 220,000;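 active = activation above its plate's cutoff, the mean activation of test wells on that plate plus 3 SD, cut at about 19% in these data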;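 note: 0% = DMSO alone and 100% = 87 µM carbachol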
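Control set: carbachol 87 µM as high control, DMSO as low control; system: HEK293 stable line with zebrafish TRPN1-YFP; read-out: % activation versus carbachol response; detection: intracellular calcium fluorescence with Fluo-8; doses: single test compound dose, 3 µM nominal, 0.3% DMSO; schedule: dye 1 h 37 °C plus 30 min RT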
V1R ag counter: agonists of human V1a receptor, primary screen, counter-screen for OXTR agonist project, fluorescence, CHO-V1R cells; Vasopressin V1a receptor (Homo sapiens), P37288; Fluo-8 calcium fluorescence, agonist mode; 0% DMSO, 100% 3 nM vasopressin; activation, % at 3 µM; hit rate 0.25% among 320,000;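 active = activation above the mean activation of all tested compounds plus 3 SD, per screening run, cut at about 20% in these data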;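 note: signal is peak over basal fluorescence ratio across a 100 second FLIPR read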
OXTR pot confirm: human OXTR potentiators, confirmation, fluorescence, CHO-OTR cells, triplicate. shares compounds with OXTR potentiate. Fluo-8 calcium fluorescence, potentiation; scaled from low-dose to maximal oxytocin. activation, % at 3 µM. 180 tested, under 10 active;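 active = mean percent activation over triplicates above a cutoff set from solvent-only control plates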;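 note: compounds tested in the presence of an EC15 dose of oxytocin; 0% = EC15 oxytocin with DMSO and 100% = EC100 oxytocin with DMSO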
An asterisk follows results filed as active; nt = no result shown. Compounds with a hit are over-represented: about 0.85% of the library has one in this group of screens.

SMILES	CRFBP-R2 agonist	OXTR agonist	TRPML3 agonist	OXTR potentiate	zfTRPN1 agonist	V1R ag counter	OXTR pot confirm
NC(=O)c1cc2cc(Br)ccc2o/c1=N/NC(=O)c1cccc(F)c1	-2.3	nt	nt	nt	nt	nt	nt
O=c1cnnc(N/N=C/c2ccc3c(c2)OCO3)[nH]1	-4.5	-0.4	0.8	10.0*	0.5	-0.8	-4.2
CC1=CN2C(=N)/C(=C/c3ccco3)C(=O)N=C2S1	-4.2	-0.6	1.1	-10.8	0.3	-0.2	nt
CC(=O)N1CCN(C(=O)C(Cc2c[nH]c3ccccc23)NC(=O)c2ccccc2Cl)CC1 (configuration not stated)	-1.0	1.5	nt	15.2*	nt	0.5	-5.7
CCOc1ccc(NC(=O)c2ccc3c(c2)N(Cc2ccc(F)cc2)C(=O)CS3=O)cc1 (configuration not stated)	0.0	-0.6	-0.3	12.4*	2.1	-0.8	-2.6
CCN(CC)c1ccc(NC(=O)CCS(=O)(=O)c2ccc(Br)cc2)c(C)c1	-0.3	-0.3	nt	-0.7	nt	-0.1	nt
CCOC(=O)C1=C(CNCCOc2ccc(OC)cc2)NC(=O)NC1c1ccc2c(c1)OCO2 (configuration not stated)	-0.9	-1.0	-1.2	10.0*	-2.2	-0.5	-10.1
Cc1ccc(CNC(=O)C2CCC(=O)N2C2CCCCC2)cc1 (configuration not stated)	1.3	1.4	0.2	10.3*	-0.2	0.3	-4.9
CC(C)CNC(=O)CC(=O)N/N=C/c1ccc(F)cc1	-2.2	2.3	0.6	12.2*	-0.4	0.3	-3.5
COC(CNc1ccc([N+](=O)[O-])c(NCC(OC)OC)c1C#N)OC	-0.4	-0.4	0.8	-2.9	0.4	0.2	nt
COc1ccc(S(=O)(=O)/N=C2/C=CC(=O)C(C)=C2C)cc1	-1.1	-1.4	0.2	-7.7	0.4	-0.5	nt
CCn1c(=O)c(C(=O)Nc2ccccn2)c(O)c2ccccc21	0.8	0.4	0.9	12.4*	1.7	3.1	-3.1
COCCCN1C(=O)C(CC(=O)NCc2cccs2)CC(C(=O)N(C)C)=C1C (configuration not stated)	-0.6	nt	nt	nt	nt	nt	nt
Cc1cc(C)cc(Nc2cc(C)nc3nc(C)nn23)c1	-2.1	-1.7	0.0	8.0	-0.1	-1.2	nt
CC(O)CNCc1ccc(-c2ccccc2)cc1 (configuration not stated)	-1.0	4.2	0.1	-2.7	1.9	2.7	nt
O=C(COc1cc(F)ccc1[N+](=O)[O-])NCC1CCCO1 (configuration not stated)	-1.1	1.9	nt	-1.9	nt	1.8	nt
CC1=NOC(=O)/C1=C/c1ccc(-c2ccc(Cl)cc2)o1	nt	6.5	0.3	-11.3	-0.3	1.8	nt
CCN1CCCC1CNC(=O)C(=O)Nc1cccc(OC)c1 (configuration not stated)	-1.0	1.6	0.4	13.4*	1.1	0.8	-4.1
CCN(CC)C(=O)C1=C(C)N(CCCN2CCCC2=O)C(=O)C(CC(=O)NCCN2CCOCC2)C1 (configuration not stated)	-1.6	nt	nt	nt	nt	nt	nt
Cc1cccc(Cn2c(NCCO)nc3c2c(=O)n(C)c(=O)n3C)c1	-0.7	-0.6	0.6	3.2	0.8	0.9	nt
COc1cc(OC)cc(C(=O)NCC(=O)N2CCN(S(=O)(=O)c3ccccc3F)CC2)c1	-1.9	0.9	nt	13.7*	nt	0.3	0.6
CC(=O)Nc1ccc(S(=O)(=O)N(C)CC(=O)N/N=C/c2cccc(O)c2)cc1	-0.8	1.4	1.1	15.3*	2.6	-0.9	-3.4
Cn1c(=O)c2c(nc(NCCCO)n2Cc2cccc(Br)c2)n(C)c1=O	-2.5	0.7	0.2	11.2*	-0.3	0.4	-5.8
COc1cc(OC)c(/C=C2\SC(=O)N(CC(=O)Nc3ccccc3F)C2=O)c(OC)c1	1.8	0.3	nt	-9.0	nt	-0.4	nt
O=C(NC(c1ccccc1)c1ccccc1)C1CCCC1	-0.1	-1.5	-0.1	11.7*	-0.3	-1.1	0.3
SMILES	CRFBP-R2 agonist	OXTR agonist	TRPML3 agonist	OXTR potentiate	zfTRPN1 agonist	V1R ag counter	OXTR pot confirm
Cc1cc(C)n(C(=O)C(C(=O)c2ccccc2)C(C)C)n1 (configuration not stated)	-6.1	-2.6	-0.2	10.6*	-2.4	0.4	0.6
CC(C)CC1NC(=O)c2cc(Cl)ccc2-n2c1nc1cc(F)ccc1c2=O (configuration not stated)	nt	-2.6	nt	14.9*	nt	-1.0	2.6
CN(CC(=O)NCc1ccncc1)S(=O)(=O)c1ccc(F)cc1	7.0	0.2	0.6	11.8*	0.4	1.1	-3.7
O=C(c1ccccc1)N1CCN(S(=O)(=O)N2CCOCC2)CC1	4.3	2.0	1.0	14.1*	1.1	1.2	-1.8
O=C(C[C@H]1C/C=C\CC[C@H](Cc2ccc(F)cc2)C(=O)O[C@@H](c2ccccc2)CNC1=O)N[C@@H](CO)Cc1ccccc1	18.7	3.1	nt	-2.6	nt	2.4	nt
CC(=O)COc1ccc2cc(-c3ccccc3)c(=O)oc2c1	1.5	2.2	nt	-0.1	nt	2.8	nt
CC1CCCCC1NC(=O)CCS(=O)(=O)c1cc2c(cc1Cl)NC(=O)CO2 (configuration not stated)	-1.3	-0.2	nt	25.1*	nt	0.4	-3.1
CC(C)(C)c1ccc(NC(=O)C2CCCN(c3cnccn3)C2)cc1 (configuration not stated)	-0.5	-0.6	nt	-11.9	nt	1.7	nt
CCn1c(SCC(=O)Nc2nc(C)cs2)nnc1-c1cccnc1	-0.5	0.1	0.7	11.2*	-0.2	0.2	-3.0
CCc1cc2c(-c3ccccc3)cc(=O)oc2cc1OC(C)C(=O)NCC1CCC(C(=O)O)CC1 (configuration not stated)	-0.6	0.7	nt	9.8*	nt	-0.3	-2.4
COC(=O)CSc1[nH]c2ccc(F)cc2c1[N+](=O)[O-]	-0.3	-0.1	0.6	9.0*	3.3	0.5	-1.2
CC1=C(C(=O)OC(C)C)C(c2cccs2)NC(=O)N1 (configuration not stated)	-2.0	0.6	0.9	9.9*	0.0	-0.2	-5.0
O=c1c(O)c(-c2ccc(O)c(O)c2)oc2cc(O)cc(O)c12	5.2	0.8	nt	20.6*	nt	1.2	7.2*
CC(Sc1ccc(Cl)cc1)C(=O)NCc1ccc2c(c1)OCO2 (configuration not stated)	-0.7	-2.4	-0.3	9.4*	-1.1	-0.5	0.0
